Lmaj promast = Leishmania major promastigote growth inhibition, primary screen; hit rate 9% among 200,000; inhibition, % at 10 µM; Leishmania major promastigotes, resazurin fluorescence viability; AID 1063, 2008; in the data active = inhibition above about 50%;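 note: promastigotes grown with compound for 44 hours at 28 °C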
Autophagy mod = autophagy modulators in MEF cells, primary screen, imaging, high-content, MEF GFP-LC3 | MEF GFP-LC3 puncta imaging; test concentration mostly 10 µM | calls only at 10 µM (by protocol) | hit rate 0.98% among 190,000;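 active = percentage of spot-positive cells more than 3 SD above its plate mean, without a fluorescence outlier flag or 80% toxicity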;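 note: spot-positive cell cutoff set from DMSO-treated cells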
Dynein cargo inh = inhibitors of GR-EGFP nuclear translocation, primary screen, dynein cargo transport inhibitor project, imaging, high-content, 3617.4 mouse cells; test concentration mostly 20 µM; stimulated with dexamethasone, 1 µM; stronger effect = lower value; z-score, hits read low; hit rate 0.47% among 220,000;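 active = plate z-score of nuclear minus cytoplasmic receptor signal below a set negative limit, without overly bright fluorescence or cell loss, cut at about -3.5 in these data, passing the limit was not always enough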;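 note: z-score of nuclear minus cytoplasmic ring GR-EGFP intensity difference per well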
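medium = tetracycline-free induction medium containing charcoal-stripped FBS | also added = 1.0 µM final dexamethasone stimulus | schedule = 48 h induction, 1 h compound, 30 min dex at 37 °C | technique = fixed, Hoechst-stained cells imaged at 10x for EGFP | measure = GR-EGFP nuclear translocation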
bCat KO growth = primary screen for growth suppressors in beta-catenin knockout HCT116 cells (colon tumor, human). HCT116 beta-catenin knockout viability, CellTiter-Glo, 60 h; stronger effect = lower value. viability, % at 10 µM. hit rate 1.5% among 140,000. AID 818, 2007;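 active = viability at or under a set limit, the compound median less 4 SD, cut at about 6% in these data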;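 note: 0% = Hyamine 1622 control at 20 µM and 100% = untreated cell control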
PTEN del growth = growth suppression of PTEN-null HCT116, primary screen, cell-based, CellTiter-Glo; viability, % at 10 µM; hit rate 1.2% among 140,000; AID 827, 2007; HCT116 PTEN-null viability, 60 h; stronger effect = lower value;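 active = viability at or below a set limit, 4 SD under the median of all tested compounds, cut at about 3.7% in these data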;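 note: PTEN knockout HCT116 line with beta catenin targeted HCT116 as companion control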
Active calls of the source: *. A selection: hits, their analogues and other compounds. The true share with any hit is near 9.2%.

What do the screens show for `COc1cc(CC(=O)O)ccc1OCc1ccccc1`?
Dynein cargo inh: -0.0917

What do the screens show for `CC(=O)Nc1ccc(NC(=O)c2cccc3c2-c2ccccc2C3=O)cc1`?
Lmaj promast: 78.2*; Autophagy mod: inactive; Dynein cargo inh: 1.17

Results for COc1ccc(NC(=S)NCCCN2CCCC2)cc1Cl ?
Lmaj promast: 22.5; Autophagy mod: inactive; Dynein cargo inh: -0.657

Results for CCC(C)n1c(-c2cccs2)nc2nc3ccccc3nc21 (centres undefined) ?
Lmaj promast: 67.0*; Autophagy mod: inactive; Dynein cargo inh: -1.15; bCat KO growth: 79.8; PTEN del growth: 77.5

How did O=C(NCc1ccc2c(c1)OCO2)C1CCN(c2ccc(S(=O)(=O)N3CCCC3)cc2)CC1 do in these assays?
Lmaj promast: 97.0*; Autophagy mod: inactive; Dynein cargo inh: 1.2; bCat KO growth: 66.0; PTEN del growth: 66.8

Results for O=C(NNc1c2ccccc2nc2ccccc12)c1ccc(O)cc1 ?
Lmaj promast: 70.8*; Autophagy mod: inactive; Dynein cargo inh: -0.0406; bCat KO growth: 65.1; PTEN del growth: 68.9

How did CCN(CC)c1ccc(NC(=O)COc2ccccc2C#N)cc1S(=O)(=O)Nc1ccc(OC)cc1 do in these assays?
Lmaj promast: 99.3*; Autophagy mod: inactive; Dynein cargo inh: -0.131; bCat KO growth: 87.6; PTEN del growth: 82.4

How did COc1ccc(NC2c3ccccc3C(=O)N2c2cccnc2)cc1 (centres undefined) do in these assays?
Dynein cargo inh: -0.0943

Results for COc1ccccc1-n1nc(C)c(-c2ccccc2)c1N ?
Lmaj promast: -2.2; Autophagy mod: inactive; Dynein cargo inh: -0.168

What do the screens show for `CCOc1ccccc1NC(=O)N1C2CCCC1CC(NC(=O)C1CC1)C2` (centres undefined)?
Lmaj promast: -3.5; Autophagy mod: active; Dynein cargo inh: 0.457; bCat KO growth: 87.3; PTEN del growth: 94.8

Results for O=C(NCC1CCCN(Cc2ccc3nonc3c2)C1)c1ccc(F)cc1 (centres undefined) ?
Lmaj promast: 89.6*; Autophagy mod: inactive; Dynein cargo inh: -1.12

What do the screens show for `O=C(c1cc(COc2ccc(F)cc2Cl)on1)N1CCCC(c2ccccc2)C1` (centres undefined)?
Lmaj promast: -0.8; Autophagy mod: active; Dynein cargo inh: -0.391

How did CCOc1ccc2nc(NC(=O)c3ccc(OCC4CCCO4)cc3)sc2c1 (centres undefined) do in these assays?
Lmaj promast: 85.7*; Autophagy mod: inactive; Dynein cargo inh: -0.543; bCat KO growth: 67.0; PTEN del growth: 58.3

How did CN=C(Nc1ccc(C)c(C)c1)SC1CC(=O)N(c2ccc(OC)cc2)C1=O (centres undefined) do in these assays?
Lmaj promast: 74.1*; Autophagy mod: inactive; Dynein cargo inh: 2.54

What do the screens show for `COc1ccc(Cl)cc1NC(=O)CSc1nnc(CN2CCOCC2)n1-c1ccc(Cl)cc1`?
Lmaj promast: 3.4; Autophagy mod: inactive; Dynein cargo inh: -1.03; bCat KO growth: 45.6; PTEN del growth: 33.6

Results for O=C(NCc1cccnc1)C(=O)N/N=C/c1ccc([N+](=O)[O-])cc1 ?
Lmaj promast: 1.7; Autophagy mod: inactive; Dynein cargo inh: -2.61

Results for Cc1ccccc1C(=O)c1cccn1CC(=O)NCCN1CCN(c2cccc(C)c2C)CC1 ?
Lmaj promast: 100.3*; Autophagy mod: active; Dynein cargo inh: 3.48; bCat KO growth: 4.3*; PTEN del growth: 7.3

What do the screens show for `Cc1ccc(NC(=O)CSc2nnc(-c3n[nH]c4ccccc34)n2-c2ccccc2)c(C)c1`?
Lmaj promast: 53.4*; Autophagy mod: inactive; Dynein cargo inh: 0.201; bCat KO growth: 61.9; PTEN del growth: 52.6

Results for C=CCN1C(=O)C(CC(=O)Nc2ccc(OC)cc2)SC1=Nc1ccc(S(N)(=O)=O)cc1 (centres undefined) ?
Lmaj promast: -10.2; Autophagy mod: inactive; Dynein cargo inh: 0.92

What do the screens show for `CC1(C)CN(O)CCN1O`?
Lmaj promast: -4.7; Autophagy mod: inactive; Dynein cargo inh: -0.407; bCat KO growth: 96.7; PTEN del growth: 93.5

How did Nc1nc(-c2ccc(Cl)cc2)c(N=Nc2ccc(S(=O)(=O)N3CCOCC3)cc2)s1 do in these assays?
Lmaj promast: 73.8*; Autophagy mod: inactive; Dynein cargo inh: 0.225; bCat KO growth: 18.9; PTEN del growth: 3.7*

Results for COCCCNC(=O)C(C#N)c1nc2ccccc2nc1N1CCCC1 (centres undefined) ?
Lmaj promast: -0.8; Autophagy mod: inactive; Dynein cargo inh: -0.121; bCat KO growth: 86.6; PTEN del growth: 94.8

Assay outcomes deposited in PubChem BioAssay by several laboratories.
